The nature of experiment [1]: inhibitors of TNFa-induced NFkB p65 translocation, primary screen, imaging, HUVEC, MLSMR starter and 10KST1 sets (AID 438;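 active = inhibition above 20% together with a positive visual image hit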;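 also: compound added about 3h40 before a 20 min TNFalpha stimulation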;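 as to inhibition: signal is the nuclear over cytoplasmic p65 intensity ratio per well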). As to conditions: HUVEC TNFa-induced p65 nuclear translocation; cell count: measured here: nuclei count (cytotoxicity indicator), at 2.08 µM; inhibition: at 2 µM, stronger effect = higher value, 0% TNFa-plus-vehicle, 100% no-TNFa wells.
The nature of experiment [2]: reduction of polyQ htt aggregates in cells – imaging, exon1htt(103Q)mCFP cells, high-content imaging, primary screen (AID 483;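 active = visual image review flags a hit and inhibition of aggregation exceeds 20%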;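 also: compound exposure lasted 3 days before fixation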;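 as to nuclei count: percent of the per-plate median nuclei count of sample wells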). Particulars: exon1htt(103Q)mCFP cell line, aggregate imaging, at 2 µM; inhibition of aggregation: stronger effect = higher value; nuclei count: measured here: cell count, toxicity.
Experiment [3] in a line: endothelial E-selectin expression blockers – imaging, HUVEC, immunofluorescence, MLSMR starter and 10KST1 sets, primary screen (AID 487;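 active = visually confirmed hit in the image check and inhibition above 20%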;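 as to inhibition: signal is fraction of cell area covered by stained E-selectin grains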;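 as to nuclei count: 100% = median nuclei count of all wells on the same plate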). As to conditions: HUVEC TNFalpha-induced E-selectin immunofluorescence imaging, at 2 µM; inhibition: stronger effect = higher value; nuclei count: measured here: cell number, toxicity.
In experiment [4] the target is Voltage-gated potassium channel subunit beta-2 (Rattus norvegicus) (UniProt P62483). Kind of experiment: inhibitors of rat Kvbeta2 reductase activity – biochemical, NADPH fluorescence, primary screen (AID 622;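 active = fluorescence slope higher than the sample average by over 3 SD, cut at about -0.22 in these data, passing the limit was not always enough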;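 also: slope of raw intensity against log time taken from 70 to 1610 s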). As to conditions: recombinant KvBeta, 4-cyanobenzaldehyde reduction, at 10 µM, stronger effect = higher value.
Voltage-gated potassium channel subunit beta-2 (Rattus norvegicus), sequence (P62483 whole entry, looked up): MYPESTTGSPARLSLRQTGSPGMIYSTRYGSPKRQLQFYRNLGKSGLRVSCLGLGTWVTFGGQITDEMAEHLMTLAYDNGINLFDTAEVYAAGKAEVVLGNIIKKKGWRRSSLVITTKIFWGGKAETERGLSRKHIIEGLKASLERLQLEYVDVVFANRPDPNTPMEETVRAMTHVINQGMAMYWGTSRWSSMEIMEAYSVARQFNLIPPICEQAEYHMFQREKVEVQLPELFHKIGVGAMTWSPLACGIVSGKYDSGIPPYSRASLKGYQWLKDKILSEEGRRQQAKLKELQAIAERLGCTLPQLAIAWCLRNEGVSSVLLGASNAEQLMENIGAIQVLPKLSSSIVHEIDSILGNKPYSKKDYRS
For experiment [5] the target is unchanged. Kind of experiment: enhancers of rat Kvbeta2 NADPH turnover – biochemical, NADPH fluorescence, primary screen (AID 623;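 active = NADPH fluorescence slope more negative than the mean of all samples by about 3 SD, 99.7% confidence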;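 also: fluorescence intensity change per second fitted from 20 to 320 s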). As to conditions: Recombinant KvBeta, NADPH fluorescence decrease slope, 10 min; at 10 µM; stronger effect = lower value.
The target of experiment [6] is Muscarinic acetylcholine receptor M4 (Homo sapiens) (UniProt P08173). The experiment can be described thus: M4-linked GIRK flux change, two-sided – cell-based, HEK293 M4/GIRK, thallium flux, BTC-AM, M4 allosteric agonist project, primary screen (AID 625;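 active = fluorescence slope after compound addition differing from the mean of all tested samples at 99.7% confidence, mostly higher but some lower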;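 also: thallium influx through GIRK channels coupled to M4 in HEK293 cells with BTC-AM dye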). As to conditions: at 10 µM, actives lie on both sides. The method in brief: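 System: HEK293 cells with M4 receptor and GIRK channels | Incubation: Cells overnight at 37 °C, BTC-AM loading 1 h, reads 2 min total | Technique: Kinetic BTC-AM fluorescence sampled at 1 Hz, 10 s pre-addition baseline | Measure: Post-addition slope, 15–24 s, of baseline-normalized fluorescence | Control set: Carbachol positive, DMSO negative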
Muscarinic acetylcholine receptor M4 (Homo sapiens), sequence (P08173 whole entry, looked up): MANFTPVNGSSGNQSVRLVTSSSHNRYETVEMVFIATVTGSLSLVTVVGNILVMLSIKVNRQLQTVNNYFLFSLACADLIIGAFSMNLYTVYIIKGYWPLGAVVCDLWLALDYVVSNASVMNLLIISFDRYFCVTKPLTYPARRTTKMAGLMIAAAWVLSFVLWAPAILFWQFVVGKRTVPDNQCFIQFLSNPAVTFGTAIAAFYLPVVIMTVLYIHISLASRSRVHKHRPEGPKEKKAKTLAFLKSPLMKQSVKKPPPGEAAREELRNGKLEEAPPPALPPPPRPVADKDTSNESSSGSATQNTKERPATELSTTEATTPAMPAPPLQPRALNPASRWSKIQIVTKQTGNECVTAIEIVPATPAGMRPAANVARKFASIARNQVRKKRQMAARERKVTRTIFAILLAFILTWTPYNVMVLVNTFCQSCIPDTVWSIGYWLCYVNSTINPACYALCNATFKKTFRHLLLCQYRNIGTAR

Experiment [7] in a line: blockers of RIG-like receptor reporter activation – cell-based, Sendai virus stimulus, luciferase, 10K MLSCN set, TLR/RLR signaling modifier project, primary screen (AID 602276).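 Also: firefly luciferase from ISG56 promoter only with Renilla not read in this screen; 0% = Sendai virus plus DMSO and 100% = medium plus DMSO without virus.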 As to conditions: HEK293 RL24 IRF3 luciferase reporter, at 10 µM, stronger effect = higher value.
Experiment [8] in a line: TLR3 IRF3 reporter activation blockers – cell-based, poly I:C stimulus, luciferase, 10K MLSCN set, primary screen (AID 602277;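 active = inhibition of the reporter signal at or above 50%; inactive = inhibition below 50%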). As to conditions: HEK293-TLR3 RL24 IRF3 luciferase reporter, at 10 µM, stronger effect = higher value.

Molecules are shown by their SMILES. Active and inactive are the calls of the source.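 The calls were made as follows, unless noted: active = inhibition at or above 50% at 10 µM; inactive = inhibition below 50%.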

On to `CCN(CC)S(=O)(=O)c1ccc2c(c1)c(=O)c(C(=O)NCCOC)cn2C`, for which the cell count in experiment [1] was 203. In addition, the inhibition in experiment [1] is 6.9% (inactive); in experiment [3] it was -24.6% (inactive); in experiment [7] it was 19.3% (inactive); in experiment [8], 15.8% (inactive). Besides, the inhibition of aggregation in experiment [2] was 2.8% (inactive). For the same compound, the values for the nuclei count in experiment [2] and in experiment [3] were 100% and 112%, respectively. Further, the fluorescence slope in experiment [4] was -0.231 (inactive); in experiment [6], 0.00464 (inactive). The NADPH fluorescence slope in experiment [5] was -3.4e-05 (inactive).
Regarding `O=C(NC(C(=O)c1ccccc1)n1ccc(=O)[nH]c1=O)c1ccccc1` (stereo not given), the cell count in experiment [1] worked out at 596. In addition, the inhibition is -5.6% (inactive) in experiment [1], -6.1% (inactive) in experiment [3], 6.2% (inactive) in experiment [7] and 12% (inactive) in experiment [8]. Moreover, the inhibition of aggregation in experiment [2] is -13% (inactive). Further, the nuclei count in experiment [2] and in experiment [3] was 104% each time. Further, the fluorescence slope in experiment [4] was -0.449 (inactive); in experiment [6], 0.00666 (inactive). The NADPH fluorescence slope in experiment [5] was -9.3e-05 (inactive).
`O=C(C1CC2CCC1C2)N1CCN(Cc2ccc3c(c2)OCO3)CC1` (stereo not given): in experiment [1], the cell count amounted to 408. The inhibition is 6.8% (inactive) in experiment [1], -90.8% (inactive) in experiment [3], 13.2% (inactive) in experiment [7] and 19.3% (inactive) in experiment [8]. Further, the inhibition of aggregation in experiment [2] was 17.4% (inactive). The figures for the nuclei count in experiment [2] and in experiment [3] were 124% and 116%, respectively. The results for the fluorescence slope in experiment [4] and in experiment [6] were -0.579 (inactive) and 0.00565 (inactive), respectively. Besides, the NADPH fluorescence slope in experiment [5] was -2.2e-05 (inactive).
As for `CC(Oc1ccc(Br)cc1)C(=O)N1CCc2ccccc21` (stereo not given), in experiment [1], the cell count turned out to be 406. Further, the inhibition in experiment [1] is 6.3% (inactive); in experiment [3] it was -97.2% (inactive); in experiment [7], -4.76% (inactive); in experiment [8], -9.35% (inactive). For the same compound, the inhibition of aggregation in experiment [2] is 22.4% (inactive). The nuclei count was found to be 104% in experiment [2] and 119% in experiment [3]. Besides, the fluorescence slope is -0.486 (inactive) in experiment [4] and 0.00581 (inactive) in experiment [6]. For the same compound, the NADPH fluorescence slope in experiment [5] is 5.9e-05 (inactive).
With `Cc1nc(/N=C\N(C)C)sc1C(=O)Nc1ccccc1`, the cell count in experiment [1] was 602. Further, the inhibition is 1.5% (inactive) in experiment [1], -27.8% (inactive) in experiment [3], -2.68% (inactive) in experiment [7] and -18.9% (inactive) in experiment [8]. For the same compound, the inhibition of aggregation in experiment [2] was -11.8% (inactive). The values for the nuclei count in experiment [2] and in experiment [3] were 113% and 97.5%, respectively. Besides, the fluorescence slope in experiment [4] was -0.306 (inactive); in experiment [6] it was 0.00595 (inactive). Moreover, the NADPH fluorescence slope in experiment [5] was -2e-05 (inactive).
For the compound `CCOc1cc(C)c(C(C)C)cc1S(=O)(=O)N1CCN(C)CC1`, the cell count in experiment [1] came to 775. Moreover, the inhibition in experiment [1] was -2.4% (inactive); in experiment [3] it was -3% (inactive); in experiment [7] it was -9.48% (inactive); in experiment [8], -5.37% (inactive). For the same compound, the inhibition of aggregation in experiment [2] was 19% (inactive). Also, the nuclei count in experiment [2] worked out at 93.4%; in experiment [3] it was 112%. Further, the fluorescence slope in experiment [4] is -0.475 (inactive); in experiment [6], 0.00438 (inactive). In addition, the NADPH fluorescence slope in experiment [5] is 1.9e-05 (inactive).
With `Cc1cc(C)c(S(=O)(=O)N(C)CC(N)=O)c(C)c1`, in experiment [1], the cell count worked out at 320. Besides, the inhibition was 5.1% (inactive) in experiment [1], -60.9% (inactive) in experiment [3], -4.02% (inactive) in experiment [7] and -17.9% (inactive) in experiment [8]. The inhibition of aggregation in experiment [2] was -7.6% (inactive). Moreover, the nuclei count in experiment [2] is 103%; in experiment [3] it was 111%. The fluorescence slope was -0.489 (inactive) in experiment [4] and 0.00514 (inactive) in experiment [6]. Besides, the NADPH fluorescence slope in experiment [5] is 4.3e-05 (inactive).
For `c1ccc2nc(-c3nc4ccccc4[nH]3)ccc2c1`, the cell count in experiment [1] was 574. The inhibition in experiment [1] is 9.8% (inactive); in experiment [3], -6.9% (inactive); in experiment [7], 11.5% (inactive); in experiment [8], -35.5% (inactive). In addition, the inhibition of aggregation in experiment [2] is -19.5% (inactive). Besides, the nuclei count in experiment [2] came out at 85.8%; in experiment [3], 101%. Also, the fluorescence slope was -0.551 (inactive) in experiment [4] and 0.00356 (inactive) in experiment [6]. Further, the NADPH fluorescence slope in experiment [5] was -2.7e-05 (inactive).
In the case of `Cc1nc2nc(Cc3ccccc3)[nH]n2c(=O)c1Cc1ccccc1`, the cell count in experiment [1] worked out at 351. The inhibition in experiment [1] is -3.3% (inactive); in experiment [3] it was -62.2% (inactive); in experiment [7] it was 9.12% (inactive); in experiment [8], 15.7% (inactive). In addition, in experiment [2], the inhibition of aggregation was -11.2% (inactive). Moreover, the results for the nuclei count in experiment [2] and in experiment [3] were 97% and 96.1%, respectively. The results for the fluorescence slope in experiment [4] and in experiment [6] were -0.576 (inactive) and 0.0029 (inactive), respectively. Besides, the NADPH fluorescence slope in experiment [5] is -4.3e-05 (inactive).
As to `O=S(=O)(NC1=NCCC1)c1cccs1`, in experiment [1], the cell count is 524. For the same compound, the inhibition is -7% (inactive) in experiment [1], 27.1% (inactive) in experiment [3], 8.22% (inactive) in experiment [7] and 5.63% (inactive) in experiment [8]. Moreover, the inhibition of aggregation in experiment [2] is 11% (inactive). The nuclei count worked out at 102% in experiment [2] and 103% in experiment [3]. Moreover, the figures for the fluorescence slope in experiment [4] and in experiment [6] were -0.353 (inactive) and 0.00585 (inactive), respectively. Further, the NADPH fluorescence slope in experiment [5] is -4.6e-05 (inactive).
For `CCOC(=O)C1CCCN(S(=O)(=O)c2cccs2)C1` (stereo not given), in experiment [1], the cell count was determined as 243. Also, the inhibition was 11.2% (inactive) in experiment [1], -8.8% (inactive) in experiment [3], -3.56% (inactive) in experiment [7] and 4.98% (inactive) in experiment [8]. The inhibition of aggregation in experiment [2] was -5.5% (inactive). Further, the nuclei count in experiment [2] worked out at 95.8%; in experiment [3], 95.2%. Also, the fluorescence slope was -0.479 (inactive) in experiment [4] and 0.00471 (inactive) in experiment [6]. Further, the NADPH fluorescence slope in experiment [5] was 1.6e-05 (inactive).
As to `O=S(=O)(c1ccc(Br)s1)N1CCCCC1`, the cell count in experiment [1] is 479. For the same compound, the inhibition in experiment [1] was -1.6% (inactive); in experiment [3], 0.6% (inactive); in experiment [7] it was 5.16% (inactive); in experiment [8] it was 9.33% (inactive). Besides, the inhibition of aggregation in experiment [2] was -18.8% (inactive). The nuclei count in experiment [2] stood at 100%; in experiment [3] it was 106%. In addition, the figures for the fluorescence slope in experiment [4] and in experiment [6] were -0.615 (inactive) and 0.00346 (inactive), respectively. In addition, the NADPH fluorescence slope in experiment [5] is 4.4e-05 (inactive).
With `O=C(Cn1c(=O)n(Cc2ccc3c(c2)OCO3)c(=O)c2ccccc21)N1CCCc2ccccc21`, the cell count in experiment [1] was 680. Besides, the inhibition is -6.8% (inactive) in experiment [1], -22.2% (inactive) in experiment [3], 21.3% (inactive) in experiment [7] and 26.4% (inactive) in experiment [8]. Besides, in experiment [2], the inhibition of aggregation was -11.1% (inactive). Further, the nuclei count in experiment [2] is 87.9%; in experiment [3], 109%. The fluorescence slope is -0.595 (inactive) in experiment [4] and 0.00433 (inactive) in experiment [6]. In addition, the NADPH fluorescence slope in experiment [5] was -6.4e-06 (inactive).
On to `Nc1cc(-c2ccccc2)ccc1O`, for which the cell count in experiment [1] was found to be 329. Moreover, the inhibition is 6.3% (inactive) in experiment [1], -40.6% (inactive) in experiment [3], -0.254% (inactive) in experiment [7] and 1.06% (inactive) in experiment [8]. The inhibition of aggregation in experiment [2] was 33.9% (active). The nuclei count is 88.4% in experiment [2] and 103% in experiment [3]. Besides, the fluorescence slope in experiment [4] is -0.314 (inactive); in experiment [6], 0.00771 (inactive). Moreover, the NADPH fluorescence slope in experiment [5] was -1.6e-05 (inactive).
Take `Cc1cc(NC(=O)CCC(=O)N(CCc2ccccc2)C(C(=O)NC2CCCC2)c2ccco2)no1` (stereo not given): the cell count in experiment [1] is 592. Besides, the inhibition was -7.5% (inactive) in experiment [1], 6.8% (inactive) in experiment [3], 4.62% (inactive) in experiment [7] and 19.1% (inactive) in experiment [8]. The inhibition of aggregation in experiment [2] was -11.5% (inactive). Also, the nuclei count amounted to 102% in experiment [2] and 101% in experiment [3]. The fluorescence slope is -0.483 (inactive) in experiment [4] and 0.00558 (inactive) in experiment [6]. In addition, in experiment [5], the NADPH fluorescence slope was 0.000137 (inactive).

For the origin of these results see PubChem BioAssay.
